Active and inactive are the calls of the source. Unless noted, no cut-off for these calls is given here.
Columns and labels:
BMDC = assay: Antiinflammatory activity in mouse BMDC assessed as downregulation of TLR4 expression; format: functional
[1] = target: T1, Toll-like receptor 4 (Mus musculus) (UniProt Q9QUK6); assay: Inhibition of TLR4 in C57BL/6 mouse BMDC assessed as reduction of LPS-induced TNF-alpha production at 5 ug/mL preincubated for 2 hrs prior to LPS challenge measured after 24 hrs by ELISA
T1 sequence (whole entry): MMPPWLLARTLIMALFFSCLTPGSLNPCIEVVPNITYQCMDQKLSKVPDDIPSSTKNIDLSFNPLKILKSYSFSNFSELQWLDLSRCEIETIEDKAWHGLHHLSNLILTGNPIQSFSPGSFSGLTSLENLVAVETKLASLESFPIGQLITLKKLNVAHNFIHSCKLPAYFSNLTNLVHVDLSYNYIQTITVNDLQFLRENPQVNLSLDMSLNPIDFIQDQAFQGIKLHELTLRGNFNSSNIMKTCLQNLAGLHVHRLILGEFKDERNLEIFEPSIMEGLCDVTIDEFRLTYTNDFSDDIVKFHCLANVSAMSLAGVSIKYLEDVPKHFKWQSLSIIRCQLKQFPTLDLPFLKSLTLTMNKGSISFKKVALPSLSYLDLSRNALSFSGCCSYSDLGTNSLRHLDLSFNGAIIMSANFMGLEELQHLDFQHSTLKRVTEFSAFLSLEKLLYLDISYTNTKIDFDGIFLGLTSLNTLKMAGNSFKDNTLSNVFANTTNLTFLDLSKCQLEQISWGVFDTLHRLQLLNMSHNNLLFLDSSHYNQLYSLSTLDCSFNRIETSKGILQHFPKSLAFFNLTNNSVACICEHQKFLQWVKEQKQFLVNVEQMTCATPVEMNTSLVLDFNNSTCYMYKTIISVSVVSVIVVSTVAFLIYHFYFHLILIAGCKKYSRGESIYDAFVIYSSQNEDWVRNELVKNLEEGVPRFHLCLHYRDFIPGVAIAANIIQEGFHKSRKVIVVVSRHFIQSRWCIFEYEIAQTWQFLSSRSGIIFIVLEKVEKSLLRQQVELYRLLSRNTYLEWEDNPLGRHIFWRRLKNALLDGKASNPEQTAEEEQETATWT
Summary of the method: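 C57BL/6 bone marrow DCs were generated in complete RPMI with 10 ng/mL GM-CSF. They were preincubated ± compound at 5 μg/mL for 2 h, then stimulated with LPS for 24 h. TNF-α, IL-6 and IL-23 in conditioned medium were measured by ELISA. Values are means of triplicates ± SEM pooled from 4 experiments.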

Mus musculus [2] = assay: Antiinflammatory activity in DBA/1 mouse collagen-induced arthritis model assessed as reduction in serum level of IL-17 at 50 ug/kg, sc administered 2 days prior to collagen challenge continued till day 21 post collagen challenge by ELISA; format: functional, organism-based
Summary of the method: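 Serum IL-17 was measured by ELISA in CIA mice dosed subcutaneously (1 μg/dose or PBS) on days −2, 0 and 21. Values are the mean of triplicate analyses per individual mouse (PBS n = 12, treated n = 13).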

[3] = target: T1, Toll-like receptor 4 (Mus musculus); assay: Inhibition of TLR4 in BALB/c mouse BMDM assessed as reduction of LPS-stimulated IL-6 production at 5 ug/ml preincubated for 18 hrs followed by LPS challenge measured after 24 hrs by ELISA
Summary of the method: (§1)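 BALB/c male bone marrow macrophages were differentiated 7 days with L929 supernatant (≥99% CD11b+/F4/80+). Cells were plated at 2 × 10^5/well in triplicate, rested overnight, and given compounds at 5 μg/mL for 18 h. They were then stimulated with 100 ng/mL S. minnesota LPS, 10 ng/mL Pam3CSK4 (BLP) or 0.01 μM CpG for 24 h. Supernatant IL-12p40 and IL-6 were measured by ELISA (sensitivity 16 pg/mL).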

[4] = target: T2, Toll-like receptor 9 (Mus musculus) (UniProt Q9EQU3); assay: Inhibition of TLR9 in BALB/c mouse BMDM assessed as downregulation of CpG-stimulated IL-6 level at 5 ug/ml preincubated for 18 hrs followed by CpG challenge measured after 24 hrs by ELISA relative to control; summary of the method: as §1
T2 sequence (whole entry): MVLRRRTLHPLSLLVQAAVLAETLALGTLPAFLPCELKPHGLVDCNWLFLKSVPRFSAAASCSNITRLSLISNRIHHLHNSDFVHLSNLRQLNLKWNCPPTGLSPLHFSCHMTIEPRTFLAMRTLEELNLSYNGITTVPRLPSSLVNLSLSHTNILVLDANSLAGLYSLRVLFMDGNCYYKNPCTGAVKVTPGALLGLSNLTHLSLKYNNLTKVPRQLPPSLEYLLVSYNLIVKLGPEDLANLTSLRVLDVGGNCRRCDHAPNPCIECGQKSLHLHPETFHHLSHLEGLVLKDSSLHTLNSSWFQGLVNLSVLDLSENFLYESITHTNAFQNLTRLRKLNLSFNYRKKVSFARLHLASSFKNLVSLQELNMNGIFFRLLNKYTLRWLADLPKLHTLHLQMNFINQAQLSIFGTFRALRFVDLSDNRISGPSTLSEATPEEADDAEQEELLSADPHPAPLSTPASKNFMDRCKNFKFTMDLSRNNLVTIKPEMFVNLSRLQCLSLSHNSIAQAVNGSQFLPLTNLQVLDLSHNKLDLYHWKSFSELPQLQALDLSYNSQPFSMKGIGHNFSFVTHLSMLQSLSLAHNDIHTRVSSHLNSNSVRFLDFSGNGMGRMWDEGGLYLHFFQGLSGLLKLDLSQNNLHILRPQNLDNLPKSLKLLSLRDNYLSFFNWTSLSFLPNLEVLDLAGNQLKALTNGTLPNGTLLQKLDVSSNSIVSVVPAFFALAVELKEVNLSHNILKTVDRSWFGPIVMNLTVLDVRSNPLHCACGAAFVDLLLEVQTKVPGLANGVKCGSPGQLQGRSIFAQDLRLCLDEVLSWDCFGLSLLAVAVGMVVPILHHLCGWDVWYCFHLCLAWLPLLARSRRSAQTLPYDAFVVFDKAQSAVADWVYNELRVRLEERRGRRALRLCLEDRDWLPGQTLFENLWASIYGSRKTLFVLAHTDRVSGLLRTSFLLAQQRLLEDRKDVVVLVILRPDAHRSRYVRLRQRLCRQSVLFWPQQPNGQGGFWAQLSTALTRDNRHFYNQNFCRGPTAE

[5] = target: T2, Toll-like receptor 9 (Mus musculus); assay: Inhibition of TLR9 in BALB/c mouse BMDM assessed as downregulation of CpG-stimulated IL-12p40 level at 5 ug/ml preincubated for 18 hrs followed by CpG challenge measured after 24 hrs by ELISA relative to control; summary of the method: as §1
Mus musculus [6] = species on record: Mus musculus; assay: Inhibition of TLR4/IL-1R in BALB/c mouse BMDM assessed as downregulation of LPS-stimulated MyD88 expression at 5 ug/mL preincubated for 2 hrs followed by LPS challenge measured after 18 hrs by flow cytometric analysis (reference value: 127%); values are per cent of control

With `CN(C)CCS(=O)(=O)Cc1ccc(Br)cc1` the Activity (BMDC) was “inactive”, the inhibition [1] was “Active” and the Activity (Mus musculus [2]) was “inactive”. For the same molecule, the inhibition [3] was “Active”, the inhibition [4] was “Active” and the inhibition [5] was “Active”. For the same molecule, the residual activity (Mus musculus [6]) was 95.7%.

Source: ChEMBL document CHEMBL3108700, “Designing anti-inflammatory drugs from parasitic worms: a synthetic small molecule analogue of the Acanthocheilonema viteae product ES-62 prevents development of collagen-induced arthritis” (J Med Chem, 2013)
